Data taken from PMC3517215 (Journal of medicinal chemistry, 2011).
“And” between values parts separate entries of the source, which are not always exact repeats. Equal values may be shown once.

Molecular target: T1, human sEH (Homo sapiens, UniProt P34913)
T1 sequence (P34913 1-555): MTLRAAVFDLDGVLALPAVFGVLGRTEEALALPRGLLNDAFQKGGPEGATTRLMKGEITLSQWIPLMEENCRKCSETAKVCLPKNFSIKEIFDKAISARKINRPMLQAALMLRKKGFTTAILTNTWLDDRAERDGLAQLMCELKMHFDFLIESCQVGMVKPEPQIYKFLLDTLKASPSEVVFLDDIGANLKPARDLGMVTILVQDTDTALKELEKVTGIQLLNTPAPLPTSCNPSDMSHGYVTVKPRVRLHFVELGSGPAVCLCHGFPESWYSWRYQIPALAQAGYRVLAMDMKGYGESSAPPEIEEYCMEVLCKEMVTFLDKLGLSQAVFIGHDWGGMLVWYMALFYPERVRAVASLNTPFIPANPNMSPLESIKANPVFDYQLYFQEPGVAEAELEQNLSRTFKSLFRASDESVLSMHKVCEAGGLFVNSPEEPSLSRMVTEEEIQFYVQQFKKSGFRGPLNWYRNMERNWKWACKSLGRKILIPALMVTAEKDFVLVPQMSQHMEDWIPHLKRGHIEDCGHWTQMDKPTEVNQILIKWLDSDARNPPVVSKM
Assay: Human sEH inhibition, fluorescent assay with CMNPC substrate
Type: biochemical
In short: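 Recombinant human sEH from baculovirus-infected Sf9 cells, purified by His-tag affinity, TEV cleavage and anion exchange. Enzyme (1 nM) preincubated 10 min with test compound (DMSO) in 25 mM Bis-Tris/HCl pH 7.0 at 30 °C, then CMNPC added (5 μM). 6-Methoxy-2-naphthaldehyde fluorescence (ex 330/em 465 nm) read over 10 min. IC50 by regression of ≥6 points (≥3 linear); mean of three runs.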

SMILES: O=C(NCCCCc1ccccc1)C12CC3CC(CC(C3)C1)C2 [Compound 26]
- fold decrease in inhibition potency relative to compound 19: 4–6 fold

SMILES: COC(=O)c1ccc(CNC(=O)c2ccc3ccccc3c2)cc1 [Compound 33]
- fold less potent compared to compound 32: 3 fold

SMILES: CC(C)(C)C1CCC(C(=O)NCCCc2ccccc2)CC1 (stereo not shown) [Compound 9]
- fold improvement over the non-substituted derivatives (4–7): 3.5–15 fold

SMILES: O=C(NCCc1ccccc1)C12CC3CC(CC(C3)C1)C2 [Compound 25]
- fold decrease in inhibition potency relative to compound 19: 4–6 fold

SMILES: CCOC(=O)c1ccc(NC(=O)C23CC4CC(CC(C4)C2)C3)cc1 [Compound 27]
- fold better inhibition in comparison with compound 28: > 10 fold

SMILES: COC(=O)c1ccc(CCNC(=O)C23CC4CC(CC(C4)C2)C3)cc1 [Compound 30]
- fold loss in inhibition potency relative to compound 29: > 7 fold

SMILES: O=C(NCCCc1ccccc1)C1CCC(C(F)(F)F)CC1 (stereo not shown) [Compound 8]
- fold improvement over the non-substituted derivatives (4–7): 3.5–15 fold

SMILES: O=C(NCCCc1ccccc1)C1CCCCC1 [Compound 6]
- fold improvement in inhibition relative to compounds 4 or 5: > 5 fold

SMILES: COC(=O)c1ccc2cc(NC(=O)C34CC5CC(CC(C5)C3)C4)ccc2c1 [Compound 31, methyl 6-(1-adamantanecarboxamido)naphthalene-2-carboxylate]
- fold loss in inhibition potency relative to compound 29: 7 fold and > 7 fold

SMILES: O=C(NCCCc1ccccc1)C1CC=CCC1 (stereo not shown) [Compound 7]
- fold improvement in inhibition relative to compounds 4 or 5: > 5 fold

SMILES: COC(=O)c1ccc(CNC(=O)C2CCc3ccccc3C2)cc1 (stereo not shown) [Compound 32, methyl 4-((1,2,3,4-tetrahydronaphthalene-2-carboxamido)methyl)benzoate]
- fold improvement relative to compound 29: 5 fold

SMILES: O=C(NCCCc1ccccc1)C1CCc2ccccc2C1 (stereo not shown) [Compound 20]
- fold improvement in inhibition potency relative to compound 19: 3 fold

SMILES: COC(=O)c1ccc(CNC(=O)C23CC4CC(CC(C4)C2)C3)cc1 [Compound 29]
- fold better inhibition than compound 27: ~10 fold
